Results: PubChem BioAssay
Records with an inconclusive call do not appear.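 The calls were made as follows, unless noted: active = growth inhibition above 25% in both replicates, a cutoff set 3 SD above the mean; inconclusive = above 25% in only one replicate; inactive = the rest.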

Columns and labels:
[1] = S. cerevisiae growth inhibition in permissive medium (OD615), pilot counter-assay for S. cerevisiae lifespan shortening project, permissive growth control (AID 705); conditions: OD615, 24 h, at 10 µM, active compounds read high
Outline: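 Test system: Saccharomyces cerevisiae strain carrying genetically modified DeaD replicative-lifespan system; buffer or medium: SC raffinose/galactose permissive medium; dosing: one dose 10 µM, DMSO 0.25% final; times: 24 h exposure, 30 °C; measured by: OD at 615 nm; read-out basis: growth inhibition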

[2] = S. cerevisiae growth inhibition in restrictive medium, OD615, pilot screen, restrictive growth control, yeast lifespan reduction project (AID 706;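 active = growth inhibition above a set limit, 3 SD over mean compound inhibition, in both replicates, cut at about 43% in these data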;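 also: modified DeaD lifespan yeast strain shifted to restrictive glucose medium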); conditions: OD615, 48 h, at 10 µM, active compounds read high
Outline: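 material = engineered S. cerevisiae DeaD strain | buffer or medium = glucose-based CSMM-D restrictive medium | dosing = one concentration, 10 µM final, 0.25% DMSO | schedule = 4 h pre-growth plus 48 h compound exposure, 30 °C | detection = OD615 absorbance reading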

[3] = doxorubicin toxicity protection in MRP-1 cells – H69AR cells, CellTiter-Glo, duplicate, MRP-1 activator project, pilot screen (AID 807;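 active = viability increase at or above a cutoff of the median across tested compounds plus 3 SD, cut at about 8.5% in these data, passing the limit was not always enough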;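 also: compound pretreatment 18-22 h then 72 h combined with doxorubicin; 0% = doxorubicin alone and 100% = vehicle without doxorubicin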); conditions: H69AR viability with doxorubicin, CellTiter-Glo luminescence; at 10 µM; active compounds read high
[4] = viability of HCT116 without oncogenic beta-catenin – human colon tumor cells, pilot screen (AID 823;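 active = cell viability at or below a set limit in both duplicate runs, the limit being the all-compound median minus 4 SD, cut at about 23% in these data, passing the limit was not always enough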;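 also: 0% = wells killed by 20 µM Hyamine and 100% = untreated DMSO cell wells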); conditions: HCT116 beta-catenin knockout viability, CellTiter-Glo, 60 h; at 10 µM; active compounds read low
[5] = viability of PTEN-null HCT116 cells – cell-based, HCT116 clonal line, CellTiter-Glo, pilot screen (AID 824;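 active = viability at or below 27.92% in each of two runs, the all-compound median minus 4 SD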;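 also: 0% = 20 µM Hyamine control and 100% = vehicle cell control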); conditions: HCT116 PTEN-deleted viability, 60 h, at 10 µM, active compounds read low
[6] = RAM pathway blockade in budding yeast – dse1pr::URA3 reporter, 5-FOA selection, pilot screen (AID 869;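 active = inhibition over a set limit, the all-compound mean plus 3 SD, in both replicate runs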;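 also: 0% = DMSO wells with no growth and 100% = 10 µM 1-NA-PP1 with full growth; RAM network block rescues cells from 5-FOA so hits raise OD615 growth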); conditions: S. cerevisiae dse1pr::URA3 5-FOA growth, OD615, 2 d; at 10 µM; active compounds read high; strain carries analog-sensitive mutant Cbk1 kinase
[7] = RAM signaling pathway blockade in yeast – S. cerevisiae, Pdr1DBD-CYC8 efflux-inhibited sensitized strain, primary screen (AID 1298;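 active = RAM network inhibition above 8.4% in each of two replicates, 3 SD over the compound average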;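 also: 0% = DMSO untreated cells without growth and 100% = 10 µM 1-NA-PP1 full growth; higher means more yeast growth rescued from 5-FOA killing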); conditions: S. cerevisiae cbk1-as DSE1-URA3 strain, 5-FOA growth OD615, 2 d; at 50 µM; active compounds read high

COc1cccc(C2NC(=O)NC(C)=C2C(=O)Nc2ccc(C)cc2)c1 (stereo not drawn)
inactive: growth inhibition [1] -9.18% | growth inhibition [2] -12% | viability increase [3] 1.54% | viability [4] 106% | viability [5] 97.6% | inhibition [6] 0.285% | RAM network inhibition [7] 3.39%

CN(CCC#N)C(=O)Cn1nc(Cc2ccncc2)c2ccccc2c1=O
inactive: growth inhibition [1] -2.53% | growth inhibition [2] -1.35% | viability increase [3] 0.95% | viability [4] 102% | viability [5] 95.6% | inhibition [6] 0.515% | RAM network inhibition [7] 0.16%

Cc1nnc(SCCn2c(N3CCCC(C)C3)nc3c2c(=O)n(C)c(=O)n3C)s1 (stereo not drawn)
inactive: growth inhibition [1] -11.4% | growth inhibition [2] -13.6% | viability increase [3] -3.23% | viability [4] 94.2% | viability [5] 97.2% | inhibition [6] 2.31% | RAM network inhibition [7] 1.84%

O=C(Nc1nnc(C2CC2)s1)c1cc(-c2ccccc2)nn1-c1ccccc1
inactive: growth inhibition [1] 2.87% | growth inhibition [2] 30.2% | viability increase [3] -0.61% | viability [4] 76.6% | viability [5] 71.9% | inhibition [6] 2.71% | RAM network inhibition [7] 3.62%

CCOc1ccc(N(CC(=O)NCc2cccs2)S(=O)(=O)c2c(C)noc2C)cc1
inactive: growth inhibition [1] -17.4% | growth inhibition [2] -7.87% | viability increase [3] -2.25% | viability [4] 95.1% | viability [5] 94.7% | inhibition [6] 1.49% | RAM network inhibition [7] 6.62%

O=C(NCc1ccccn1)C1CCC(=O)N1C1CCCC1 (stereo not drawn)
inactive: growth inhibition [1] -0.9% | growth inhibition [2] 3.94% | viability increase [3] -0.45% | viability [4] 98.2% | viability [5] 98% | inhibition [6] 1.67% | RAM network inhibition [7] 4.67%

Cn1c(C(=O)NCCc2ccsc2)cc2c(=O)n(C)c3ccccc3c21
inactive: growth inhibition [1] -13.2% | growth inhibition [2] -8.68% | viability increase [3] -4.49% | viability [4] 105% | viability [5] 92.2% | inhibition [6] 2.64% | RAM network inhibition [7] 4.41%

CC(=O)SCCC(=O)N1C(C)CCCC1C(=O)O (stereo not drawn)
inactive: growth inhibition [1] -1.05% | growth inhibition [2] -7.75% | viability increase [3] -0.97% | viability [4] 95.9% | viability [5] 102% | inhibition [6] 0.62% | RAM network inhibition [7] 5.78%

Cc1cc2c3nonc3ccc2n1-c1ccccc1
inactive: growth inhibition [1] -16.1% | growth inhibition [2] -15% | viability increase [3] -2.59% | viability [4] 83% | viability [5] 86% | inhibition [6] 0.9% | RAM network inhibition [7] 6.15%

COc1ccc(S(=O)(=O)Nc2ccc3c(c2)OCO3)cc1C(=O)O
inactive: growth inhibition [1] -4.6% | growth inhibition [2] -5.47% | viability increase [3] -1.95% | viability [4] 93.5% | viability [5] 94.5% | inhibition [6] 0.425% | RAM network inhibition [7] 3.99%

COc1ccc(-n2c(Cc3cccn3C)nnc2SCC(=O)Nc2ccccc2C)cc1
inactive: growth inhibition [1] -11.6% | growth inhibition [2] 11.1% | viability increase [3] -2.39% | viability [4] 86% | viability [5] 81.7% | inhibition [6] 1.33% | RAM network inhibition [7] 7.38%

O=C(NCCCN1CCOCC1)c1ccco1
inactive: growth inhibition [1] -9.93% | growth inhibition [2] -3.09% | viability increase [3] -0.94% | viability [4] 98.8% | viability [5] 96.2% | inhibition [6] 0.23% | RAM network inhibition [7] 2.27%

COc1ccc(CNC(=O)CS(=O)Cc2nc(-c3ccc(C)cc3)oc2C)cc1 (stereo not drawn)
inactive: growth inhibition [1] -5.34% | growth inhibition [2] 0.735% | viability increase [3] -2.44% | viability [4] 86.9% | viability [5] 93.4% | inhibition [6] 1.39% | RAM network inhibition [7] 5.95%

CC(NC(=O)c1ccc(Cl)cc1)C(=O)N1CCCCC1 (stereo not drawn)
inactive: growth inhibition [1] 2.3% | growth inhibition [2] 0.39% | viability increase [3] 0.75% | viability [4] 98% | viability [5] 96.9% | inhibition [6] 2.58% | RAM network inhibition [7] 5.32%

CC1=C(C(N)=O)C(c2cccc(O)c2)n2nc(CCCO)nc2N1 (stereo not drawn)
inactive: growth inhibition [1] -9.85% | growth inhibition [2] -1.35% | viability increase [3] -1.07% | viability [4] 101% | viability [5] 104% | inhibition [6] 2.02% | RAM network inhibition [7] 2.87%

Cc1ccn2cc(-c3ccc(S(=O)(=O)N4CCOCC4)cc3)nc2c1
inactive: growth inhibition [1] -2.96% | growth inhibition [2] 6.53% | viability increase [3] 2.12% | viability [4] 106% | viability [5] 102% | inhibition [6] 1.6% | RAM network inhibition [7] 1.79%

Cc1nc(CCNC(=O)COc2ccccc2)cs1
inactive: growth inhibition [1] -11% | growth inhibition [2] -3.25% | viability increase [3] -0.26% | viability [4] 103% | viability [5] 96.5% | inhibition [6] 1.14% | RAM network inhibition [7] 7.03%

Cc1ccc(OC(=O)CCC(=O)Nc2ccc(S(=O)(=O)Nc3cc(C)on3)cc2)cc1
inactive: growth inhibition [1] -2.27% | growth inhibition [2] 0.38% | viability increase [3] -1.11% | viability [4] 109% | viability [5] 106% | inhibition [6] 0.875% | RAM network inhibition [7] 3.97%

O=C(O)c1cnn2c1NC(c1cccs1)CC2C(F)(F)F (stereo not drawn)
inactive: growth inhibition [1] -22.6% | growth inhibition [2] -21.6% | viability increase [3] 0.98% | viability [4] 96.8% | viability [5] 104% | inhibition [6] 1.5% | RAM network inhibition [7] 4.4%

COc1ccccc1C1N(c2cc(Cl)ccc2OC)C(=O)C2CCCN21 (stereo not drawn)
inactive: growth inhibition [1] 8.71% | growth inhibition [2] 3.69% | viability increase [3] -2.83% | viability [4] 98.7% | viability [5] 96.3% | inhibition [6] 0.445% | RAM network inhibition [7] 2.33%

COC(=O)c1cc(COc2ccc3c4c(c(=O)oc3c2)CCCC4)c(C)o1
inactive: growth inhibition [1] 2.28% | growth inhibition [2] 5.14% | viability increase [3] -0.68% | viability [4] 103% | viability [5] 100% | inhibition [6] 0.985% | RAM network inhibition [7] 3.78%

CCN=C(Nc1ccc2c(c1)OCO2)SC1CC(=O)N(c2ccccc2F)C1=O (stereo not drawn)
inactive: growth inhibition [1] -4.17% | growth inhibition [2] -8.21% | viability increase [3] -1.9% | viability [4] 97% | viability [5] 95.9% | inhibition [6] 3.15% | RAM network inhibition [7] 10.8%

CN(C)CCCNc1ncnc2c1cnn2-c1ccccc1
inactive: growth inhibition [1] -5.54% | growth inhibition [2] -5.82% | viability increase [3] 2.9% | viability [4] 94.3% | viability [5] 106% | inhibition [6] 0.27% | RAM network inhibition [7] -0.77%

CCN1CCN(C(c2cccs2)C(C)NC(=O)c2cccc(OC)c2)CC1 (stereo not drawn)
inactive: growth inhibition [1] -2.49% | growth inhibition [2] -14.8% | viability increase [3] -2.25% | viability [4] 103% | viability [5] 89.7% | inhibition [6] -0.09% | RAM network inhibition [7] -0.01%
